Measured values reported in ChEMBL document CHEMBL5696442, “Discovery of type II inhibitors of TGFβ-activated kinase 1 (TAK1) and mitogen-activated protein kinase kinase kinase kinase 2 (MAP4K2)” (J Med Chem, 2015).
Activity calls are given as the source filed them. No cut-off for these calls is given here.

Columns and labels:
[1] = biological target: Tyrosine-protein kinase Fyn (Homo sapiens) (UniProt P06241); test: Inhibition of FYN (unknown origin) at 10 uM by Ambit Kinomescan binding assay relative to control; values are per cent of control
[2] = biological target: Serine/threonine-protein kinase 36 (Homo sapiens) (UniProt Q9NRP7); test: Inhibition of STK36 (unknown origin) at 10 uM by Ambit Kinomescan binding assay relative to control; values are per cent of control
[3] = biological target: Activin receptor type-1B (Homo sapiens) (UniProt P36896); test: Inhibition of ACVR1B (unknown origin) at 10 uM by Ambit Kinomescan binding assay
[4] = biological target: Serine/threonine-protein kinase MRCK alpha (Homo sapiens) (UniProt Q5VT25); test: Inhibition of MRCKA (unknown origin) at 10 uM by Ambit Kinomescan binding assay
[5] = biological target: T1, Receptor-interacting serine/threonine-protein kinase 4 (Homo sapiens) (UniProt P57078); test: Inhibition of RIPK4 (unknown origin) at 10 uM by Ambit Kinomescan binding assay
T1 sequence (whole entry): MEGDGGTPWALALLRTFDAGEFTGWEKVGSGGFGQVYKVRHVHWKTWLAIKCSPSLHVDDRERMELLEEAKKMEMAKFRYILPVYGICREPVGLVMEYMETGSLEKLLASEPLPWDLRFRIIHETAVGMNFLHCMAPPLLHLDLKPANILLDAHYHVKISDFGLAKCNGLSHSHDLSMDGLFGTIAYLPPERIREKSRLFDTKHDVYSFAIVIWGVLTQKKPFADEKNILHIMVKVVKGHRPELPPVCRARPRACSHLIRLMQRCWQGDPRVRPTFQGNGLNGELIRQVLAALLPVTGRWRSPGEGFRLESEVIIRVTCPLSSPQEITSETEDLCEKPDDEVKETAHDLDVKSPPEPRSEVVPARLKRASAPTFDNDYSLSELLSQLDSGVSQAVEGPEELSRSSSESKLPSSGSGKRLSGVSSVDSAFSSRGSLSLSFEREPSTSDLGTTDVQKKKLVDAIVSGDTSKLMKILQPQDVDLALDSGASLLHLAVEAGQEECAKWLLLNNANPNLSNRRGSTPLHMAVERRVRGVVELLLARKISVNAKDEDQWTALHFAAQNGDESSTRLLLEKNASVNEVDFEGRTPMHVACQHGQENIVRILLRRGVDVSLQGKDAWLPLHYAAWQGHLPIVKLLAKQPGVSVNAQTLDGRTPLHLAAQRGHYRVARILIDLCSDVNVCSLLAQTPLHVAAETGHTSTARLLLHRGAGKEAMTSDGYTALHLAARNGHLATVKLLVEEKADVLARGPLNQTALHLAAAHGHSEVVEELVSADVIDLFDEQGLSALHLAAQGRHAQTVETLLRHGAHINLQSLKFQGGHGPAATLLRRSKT

[6] = system: Epidermal growth factor receptor (Homo sapiens), P00533 [UNDEFINED MUTATION]; details: dose 10.0 µM
[7] = biological target: TRAF2 and NCK-interacting protein kinase (Homo sapiens) (UniProt Q9UKE5); test: Inhibition of TNIK K1 labeling site in human Huh-7 cells at 1 uM by KiNativ Profiling analysis relative to control; assay type: cell-based
[8] = biological target: Activin receptor type-1 (Homo sapiens) (UniProt Q04771); test: Inhibition of ACVR1 (unknown origin) at 10 uM by Ambit Kinomescan binding assay
[9] = biological target: Tyrosine-protein kinase ABL1 (Homo sapiens, UniProt P00519); test: Inhibition of ABL Lys1 labeling site in human A-375 cells at 0.05 uM by KiNativ Profiling analysis relative to control; assay type: cell-based
[10] = biological target: Cyclin-dependent kinase 3 (Homo sapiens) (UniProt Q00526); test: Inhibition of CDK3 (unknown origin) at 1 uM by Ambit Kinomescan binding assay relative to control; values are per cent of control
[11] = biological target: 5'-AMP-activated protein kinase catalytic subunit alpha-1 (Homo sapiens) (UniProt Q13131); test: Inhibition of AMPKa1 Lys2 labeling site in human A-375 cells at 0.5 uM by KiNativ Profiling analysis relative to control; assay type: cell-based
Outline: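 Intact A375 melanoma cells were treated with compound at 5 or 0.5 μM, then lysed. Lysate kinases were labeled with a lysine-reactive ATP or ADP-biotin probe (KiNativ). Inhibition is read as protection of each kinase labeling site from probe labeling.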

[12] = biological target: T2, Inhibitor of nuclear factor kappa-B kinase subunit epsilon (Homo sapiens) (UniProt Q14164); test: Inhibition of IKKe Lys2 labeling site in human Huh-7 cell lysate at 1 uM by KiNativ Profiling analysis relative to control; assay type: subcellular
T2 sequence (whole entry): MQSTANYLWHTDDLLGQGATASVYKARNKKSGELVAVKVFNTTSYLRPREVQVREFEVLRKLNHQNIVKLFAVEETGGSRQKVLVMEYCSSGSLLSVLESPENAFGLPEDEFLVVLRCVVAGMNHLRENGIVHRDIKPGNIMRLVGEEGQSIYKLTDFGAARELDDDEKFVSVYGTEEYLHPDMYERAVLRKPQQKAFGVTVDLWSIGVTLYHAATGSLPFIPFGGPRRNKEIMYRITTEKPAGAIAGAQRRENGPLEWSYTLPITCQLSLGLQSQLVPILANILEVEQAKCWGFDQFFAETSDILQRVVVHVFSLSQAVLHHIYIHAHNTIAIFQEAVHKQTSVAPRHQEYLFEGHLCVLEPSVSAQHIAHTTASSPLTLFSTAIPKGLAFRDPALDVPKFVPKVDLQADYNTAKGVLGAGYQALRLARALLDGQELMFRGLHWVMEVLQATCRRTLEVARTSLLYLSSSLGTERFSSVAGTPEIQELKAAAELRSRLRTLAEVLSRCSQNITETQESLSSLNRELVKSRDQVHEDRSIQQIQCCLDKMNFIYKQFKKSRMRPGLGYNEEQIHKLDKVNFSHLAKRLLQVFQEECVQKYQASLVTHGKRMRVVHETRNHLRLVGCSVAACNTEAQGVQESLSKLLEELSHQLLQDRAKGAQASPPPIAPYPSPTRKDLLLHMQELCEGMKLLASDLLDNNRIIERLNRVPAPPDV

Chain of Tyrosine-protein kinase ABL1 (P00519 whole entry): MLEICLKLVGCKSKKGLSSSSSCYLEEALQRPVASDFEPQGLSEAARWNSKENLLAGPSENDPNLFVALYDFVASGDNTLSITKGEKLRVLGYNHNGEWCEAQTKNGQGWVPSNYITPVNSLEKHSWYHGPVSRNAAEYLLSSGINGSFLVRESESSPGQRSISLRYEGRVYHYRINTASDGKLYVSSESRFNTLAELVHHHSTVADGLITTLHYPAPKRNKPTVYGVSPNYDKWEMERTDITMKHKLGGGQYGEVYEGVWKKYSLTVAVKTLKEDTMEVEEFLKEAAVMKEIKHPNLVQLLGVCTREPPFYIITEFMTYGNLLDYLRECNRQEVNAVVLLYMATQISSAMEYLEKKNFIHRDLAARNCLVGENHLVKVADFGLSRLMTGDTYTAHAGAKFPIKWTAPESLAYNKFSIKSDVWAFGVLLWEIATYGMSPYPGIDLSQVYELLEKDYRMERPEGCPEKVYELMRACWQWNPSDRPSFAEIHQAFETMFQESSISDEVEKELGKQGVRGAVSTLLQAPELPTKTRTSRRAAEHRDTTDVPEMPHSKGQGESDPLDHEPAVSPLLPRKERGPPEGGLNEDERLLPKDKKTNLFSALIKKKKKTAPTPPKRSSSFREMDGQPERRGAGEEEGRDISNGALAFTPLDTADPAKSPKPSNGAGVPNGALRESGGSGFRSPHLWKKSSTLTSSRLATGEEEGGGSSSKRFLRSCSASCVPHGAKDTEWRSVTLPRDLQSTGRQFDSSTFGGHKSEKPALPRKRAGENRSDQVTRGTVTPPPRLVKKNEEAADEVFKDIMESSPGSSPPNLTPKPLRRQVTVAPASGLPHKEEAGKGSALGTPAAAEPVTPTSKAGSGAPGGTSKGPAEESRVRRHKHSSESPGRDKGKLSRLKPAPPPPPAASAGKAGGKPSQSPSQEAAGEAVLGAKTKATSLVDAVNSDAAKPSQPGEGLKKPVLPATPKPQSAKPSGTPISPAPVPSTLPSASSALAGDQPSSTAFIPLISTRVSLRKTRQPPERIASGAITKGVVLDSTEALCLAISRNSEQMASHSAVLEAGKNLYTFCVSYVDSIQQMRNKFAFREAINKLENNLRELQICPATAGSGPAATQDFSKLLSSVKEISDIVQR
Chain of Activin receptor type-1B (Homo sapiens) (P36896 whole entry): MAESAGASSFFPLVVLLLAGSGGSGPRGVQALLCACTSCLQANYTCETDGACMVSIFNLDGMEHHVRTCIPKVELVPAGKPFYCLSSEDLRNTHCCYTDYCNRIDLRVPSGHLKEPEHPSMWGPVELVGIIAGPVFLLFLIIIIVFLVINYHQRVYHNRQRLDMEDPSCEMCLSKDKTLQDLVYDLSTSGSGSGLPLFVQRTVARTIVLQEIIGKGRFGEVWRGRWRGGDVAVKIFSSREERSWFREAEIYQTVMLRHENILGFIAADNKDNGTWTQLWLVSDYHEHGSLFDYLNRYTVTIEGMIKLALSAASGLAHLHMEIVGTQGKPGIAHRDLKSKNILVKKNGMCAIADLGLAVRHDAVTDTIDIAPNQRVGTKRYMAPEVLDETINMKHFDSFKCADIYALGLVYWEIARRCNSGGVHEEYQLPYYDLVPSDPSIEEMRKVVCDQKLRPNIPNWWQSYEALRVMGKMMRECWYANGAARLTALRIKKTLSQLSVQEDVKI
Chain of Serine/threonine-protein kinase MRCK alpha (Homo sapiens) (Q5VT25 whole entry): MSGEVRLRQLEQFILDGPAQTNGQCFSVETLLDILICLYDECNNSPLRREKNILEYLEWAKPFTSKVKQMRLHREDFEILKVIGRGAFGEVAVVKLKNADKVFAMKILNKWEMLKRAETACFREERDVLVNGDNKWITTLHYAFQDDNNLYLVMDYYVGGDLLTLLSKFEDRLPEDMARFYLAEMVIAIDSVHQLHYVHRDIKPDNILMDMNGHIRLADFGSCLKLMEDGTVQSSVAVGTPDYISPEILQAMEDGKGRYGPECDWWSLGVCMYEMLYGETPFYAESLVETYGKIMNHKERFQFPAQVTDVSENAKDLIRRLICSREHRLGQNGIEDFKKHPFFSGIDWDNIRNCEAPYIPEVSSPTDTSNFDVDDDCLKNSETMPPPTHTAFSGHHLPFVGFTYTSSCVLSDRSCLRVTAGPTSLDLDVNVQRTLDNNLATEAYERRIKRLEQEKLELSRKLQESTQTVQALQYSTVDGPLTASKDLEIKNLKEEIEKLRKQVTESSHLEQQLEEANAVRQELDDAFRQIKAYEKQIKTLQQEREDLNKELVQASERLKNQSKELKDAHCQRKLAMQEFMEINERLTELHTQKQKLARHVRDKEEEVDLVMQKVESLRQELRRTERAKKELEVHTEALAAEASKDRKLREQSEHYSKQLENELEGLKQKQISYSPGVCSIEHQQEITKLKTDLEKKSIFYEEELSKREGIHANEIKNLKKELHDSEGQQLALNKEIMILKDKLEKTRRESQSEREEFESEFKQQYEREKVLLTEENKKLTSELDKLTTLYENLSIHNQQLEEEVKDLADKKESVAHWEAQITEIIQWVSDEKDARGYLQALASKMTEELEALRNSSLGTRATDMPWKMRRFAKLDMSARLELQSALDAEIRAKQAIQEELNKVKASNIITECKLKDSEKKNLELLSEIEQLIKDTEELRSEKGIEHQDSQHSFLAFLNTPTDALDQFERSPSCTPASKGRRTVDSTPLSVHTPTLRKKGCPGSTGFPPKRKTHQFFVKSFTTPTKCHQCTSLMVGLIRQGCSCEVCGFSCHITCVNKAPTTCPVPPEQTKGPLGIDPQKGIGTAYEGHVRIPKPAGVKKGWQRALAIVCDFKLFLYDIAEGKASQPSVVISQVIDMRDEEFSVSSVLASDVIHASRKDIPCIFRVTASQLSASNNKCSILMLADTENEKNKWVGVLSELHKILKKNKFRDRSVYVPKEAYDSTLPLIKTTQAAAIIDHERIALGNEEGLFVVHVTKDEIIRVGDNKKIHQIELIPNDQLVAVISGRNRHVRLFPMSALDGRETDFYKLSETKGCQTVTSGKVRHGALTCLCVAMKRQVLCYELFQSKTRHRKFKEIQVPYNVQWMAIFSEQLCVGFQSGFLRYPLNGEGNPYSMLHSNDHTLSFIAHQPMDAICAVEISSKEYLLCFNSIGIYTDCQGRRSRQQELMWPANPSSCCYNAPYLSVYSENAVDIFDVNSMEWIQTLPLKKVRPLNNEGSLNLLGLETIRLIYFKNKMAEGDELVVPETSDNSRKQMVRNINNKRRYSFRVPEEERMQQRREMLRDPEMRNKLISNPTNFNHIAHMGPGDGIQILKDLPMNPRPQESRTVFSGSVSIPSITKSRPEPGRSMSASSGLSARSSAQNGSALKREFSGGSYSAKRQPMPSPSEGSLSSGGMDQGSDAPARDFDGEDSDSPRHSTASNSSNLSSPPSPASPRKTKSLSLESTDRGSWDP
Chain of Epidermal growth factor receptor (Homo sapiens), P00533 [UNDEFINED MUTATION] (P00533 whole entry, looked up, change not shown): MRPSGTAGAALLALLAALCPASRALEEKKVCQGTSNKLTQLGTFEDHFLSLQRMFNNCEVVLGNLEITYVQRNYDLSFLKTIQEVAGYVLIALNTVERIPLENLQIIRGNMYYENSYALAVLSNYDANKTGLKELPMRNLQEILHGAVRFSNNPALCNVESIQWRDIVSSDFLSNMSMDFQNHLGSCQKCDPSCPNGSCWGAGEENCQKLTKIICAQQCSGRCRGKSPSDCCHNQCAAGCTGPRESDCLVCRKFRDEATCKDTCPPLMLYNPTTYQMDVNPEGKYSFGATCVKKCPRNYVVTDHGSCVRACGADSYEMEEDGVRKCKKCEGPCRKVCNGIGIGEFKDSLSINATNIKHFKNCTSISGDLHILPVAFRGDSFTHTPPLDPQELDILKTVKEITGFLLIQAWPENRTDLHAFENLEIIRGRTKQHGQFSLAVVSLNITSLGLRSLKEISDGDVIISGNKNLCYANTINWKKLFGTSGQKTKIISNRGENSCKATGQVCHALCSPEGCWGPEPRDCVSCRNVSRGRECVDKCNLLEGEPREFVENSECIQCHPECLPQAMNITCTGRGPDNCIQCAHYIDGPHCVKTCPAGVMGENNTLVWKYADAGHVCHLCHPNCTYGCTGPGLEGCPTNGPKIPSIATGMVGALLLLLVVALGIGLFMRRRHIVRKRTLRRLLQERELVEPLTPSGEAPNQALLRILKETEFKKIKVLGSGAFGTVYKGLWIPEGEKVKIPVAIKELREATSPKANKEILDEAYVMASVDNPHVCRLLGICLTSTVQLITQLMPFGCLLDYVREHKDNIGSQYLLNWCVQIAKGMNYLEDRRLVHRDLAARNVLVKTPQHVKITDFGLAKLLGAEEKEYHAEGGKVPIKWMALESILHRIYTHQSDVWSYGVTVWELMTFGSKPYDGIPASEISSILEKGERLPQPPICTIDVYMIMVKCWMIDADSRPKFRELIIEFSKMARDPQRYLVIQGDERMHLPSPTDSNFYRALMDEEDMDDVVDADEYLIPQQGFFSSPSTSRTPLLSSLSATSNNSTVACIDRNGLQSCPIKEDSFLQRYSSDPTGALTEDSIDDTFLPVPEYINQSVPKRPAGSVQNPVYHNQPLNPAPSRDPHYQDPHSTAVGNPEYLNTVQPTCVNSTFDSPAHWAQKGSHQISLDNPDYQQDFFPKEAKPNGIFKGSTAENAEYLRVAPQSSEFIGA
Chain of Tyrosine-protein kinase Fyn (Homo sapiens) (P06241 2-537 limits assumed): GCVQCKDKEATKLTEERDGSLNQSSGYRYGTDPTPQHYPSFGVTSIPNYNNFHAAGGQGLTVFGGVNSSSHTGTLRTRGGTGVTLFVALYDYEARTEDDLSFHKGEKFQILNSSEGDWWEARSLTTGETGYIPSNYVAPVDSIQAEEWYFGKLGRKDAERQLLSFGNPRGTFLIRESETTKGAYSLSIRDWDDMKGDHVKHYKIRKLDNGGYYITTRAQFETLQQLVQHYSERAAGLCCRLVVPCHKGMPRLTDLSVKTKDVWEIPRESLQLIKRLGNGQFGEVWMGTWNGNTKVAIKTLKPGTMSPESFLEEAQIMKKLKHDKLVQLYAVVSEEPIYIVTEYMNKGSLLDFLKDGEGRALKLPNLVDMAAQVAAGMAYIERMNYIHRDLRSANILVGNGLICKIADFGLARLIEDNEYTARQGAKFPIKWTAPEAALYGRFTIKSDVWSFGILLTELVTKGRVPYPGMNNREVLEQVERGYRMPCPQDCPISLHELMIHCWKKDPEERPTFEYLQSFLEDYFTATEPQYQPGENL

`CCN1CCN(Cc2ccc(NC(=O)c3ccc(C)c(Oc4ccnc5[nH]ccc45)c3)cc2C(F)(F)F)CC1` was tested, and the percent of control [1] was 1.6%, the residual activity [2] was 0.2% and the inhibition [3] was “inactive”. For the same compound, the inhibition [4] was “inactive”, the inhibition [5] was “inactive” and the inhibition [6] was 1.2%. The inhibition [7] was 35.6%, the inhibition [8] was “inactive” and the inhibition [9] was 84.8%.
`CCN1CCN(Cc2ccc(NC(=O)c3ccc(C)c(/C=C/c4cnc5[nH]ccc5c4OC)c3)cc2C(F)(F)F)CC1` was tested, and the % of control [10] was 100% and the inhibition [11] was -8.2%.
With `CNc1cc(Oc2cc(C(=O)Nc3cc(N4CCN(C)CC4)cc(C(F)(F)F)c3)ccc2C)ncn1` the inhibition [12] was -5.8%.
